PfM18AAP inh-1: blocks P. falciparum M18 aspartyl aminopeptidase; recombinant PfM18AAP, H-Glu-NHMec fluorogenic cleavage; inhibition, % at 7.35 µM; actives 1.2% (n = 290,000); AID 1822;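 active means inhibition above the campaign mean inhibition over all tested compounds plus 3 SD, cut at about 28% in these data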
PfGluPho inh: PfG6PD (Plasmodium falciparum) enzyme inhibition. AID 504690. PfGluPho enzyme, NADPH resazurin-diaphorase fluorescence. actives 0.78% (n = 350,000). inhibition, % at 20 µM;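 active means inhibition reaching at least a set limit at 20 µM in the primary screen, cut at about 59% in these data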
EBNA-1 inh: blocks EBNA-1 binding to DNA. EBNA-1 DNA binding, fluorescence polarization. inhibition, % at 14.8 µM. actives 0.34% (n = 300,000). AID 1950; in the data active means inhibition above about 28%
UBC13 inh: inhibitors of human UBC13 polyubiquitin chain formation; P61088; TR-FRET; inhibition, % at 20 µM; actives 0.47% (n = 330,000); in the data active means inhibition above about 45%, passing the limit was not always enough
Target sequence (P61088 whole entry, looked up): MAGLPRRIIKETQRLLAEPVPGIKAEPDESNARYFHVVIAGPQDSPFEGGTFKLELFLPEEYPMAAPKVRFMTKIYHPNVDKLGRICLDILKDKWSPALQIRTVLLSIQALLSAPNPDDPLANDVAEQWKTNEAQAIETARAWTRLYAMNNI
Apaf-1 inh: blocks human Apaf-1 apoptosome activity; O14727; reconstituted apoptosome caspase-3 activity, DEVD-Rh110 fluorescence; inhibition, % at 20 µM; actives 0.71% (n = 330,000); active means inhibition of at least 40% at 20 µM
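Material: reconstituted apoptosome with Apaf-1, cytochrome c, caspase-9, procaspase-3, dATP. Technique: Rh110 fluorescence intensity. Buffer or medium: pH 7.5 Hepes buffer with CHAPS, BSA, DTT. Times: 30 min plus 50 min, RT.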
ZTA DNA inh: blocks Epstein-Barr virus ZTA, an EBNA-1 counter-screen; ZTA-DNA binding, fluorescence polarization; inhibition, % at 11 µM; AID 2234; actives 0.15% (n = 320,000); in the data active means inhibition above about 33%
PfM18AAP inh-2: confirmation of Plasmodium falciparum M18 aspartyl aminopeptidase inhibitors. actives 28% (n = 2,400). recombinant PfM18AAP, H-Glu-NHMec fluorogenic cleavage. inhibition, % at 7.35 µM. shares compounds with PfM18AAP inh-1;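 active means mean inhibition over replicate wells above the hit cutoff set for the earlier primary screen, cut at about 29% in these data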
CTSL1 confirm: counter-screen for PFM18AAP inhibitors: confirmation of human cathepsin L inhibitors; 2,400 tested, under 10 active; shares compounds with PfM18AAP inh-1; inhibition, % at 5.96 µM; AID 2178; purified cathepsin L1, Z-Leu-Arg-MCA fluorescence;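 active means average inhibition across replicates above the hit cutoff set in the earlier primary screen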
Target sequence (P07711 whole entry, looked up): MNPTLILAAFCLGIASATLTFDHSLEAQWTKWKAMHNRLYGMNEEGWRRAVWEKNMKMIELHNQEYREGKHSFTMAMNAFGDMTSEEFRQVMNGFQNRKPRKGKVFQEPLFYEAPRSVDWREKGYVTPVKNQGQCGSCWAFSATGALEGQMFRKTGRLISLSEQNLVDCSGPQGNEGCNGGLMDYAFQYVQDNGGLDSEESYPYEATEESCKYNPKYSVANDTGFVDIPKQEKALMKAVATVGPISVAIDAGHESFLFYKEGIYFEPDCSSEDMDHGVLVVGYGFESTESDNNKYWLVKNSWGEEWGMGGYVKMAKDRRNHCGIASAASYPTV
Each line names hits and unclear results; the compound was inactive in the other large screens (follow-up assays come after a bar, where shown). Most compounds without a hit are left out; they make up all but 2.9% or so of the library.

COc1ccc(CNC(=O)CSc2ncn[nH]2)cc1OC	PfM18AAP inh-1 34 | PfM18AAP inh-2 inactive | CTSL1 confirm inactive
NN1C(=O)/C(=C\c2ccco2)SC1=S	PfM18AAP inh-1 34 | PfM18AAP inh-2 inactive | CTSL1 confirm inactive
Cc1ccc(CNC(=O)c2ccc(S(=O)(=O)N3CCCCC3)cc2)cc1	none (no result: PfM18AAP inh-1, EBNA-1 inh, ZTA DNA inh)
CC(=O)Oc1ccc(C(=O)OCC(=O)c2c(N)n(C)c(=O)n(C)c2=O)cc1OC(C)=O	PfM18AAP inh-1 43 | PfM18AAP inh-2 inactive | CTSL1 confirm inactive
Cc1nn(-c2ccc(F)cc2)c2nc(N)c(C#N)c(-c3ccc(O)c(O)c3)c12	PfM18AAP inh-1 69 (no result: EBNA-1 inh, ZTA DNA inh) | PfM18AAP inh-2 48 | CTSL1 confirm inactive
COC(=O)c1ccc(C(=O)OC)c(NC(=O)CSc2n[nH]c(N)n2)c1	none (no result: PfM18AAP inh-1, EBNA-1 inh, ZTA DNA inh)
CC1=C(C(=O)N(C)C)CC(CC(=O)NCCCCc2ccccc2)C(=O)N1Cc1ccccc1 (stereo unspecified)	none (no result: PfM18AAP inh-1, EBNA-1 inh, UBC13 inh, Apaf-1 inh, ZTA DNA inh)
COc1ccc(-c2c(-c3ccccc3OC)oc3ccccc23)cc1F	none (no result: PfM18AAP inh-1, EBNA-1 inh)
CCCCn1nc2cc(C(=O)NCc3ccccc3)ccc2c1OCC	none
CS(=O)(=O)Nc1ccc(-c2n[nH]c(=S)n2-c2ccccc2)cc1	PfM18AAP inh-1 31
CN1CCC2(CC1)N=C(c1ccc(F)cc1)C(=S)N2C(=O)c1ccccc1	PfM18AAP inh-1 33 | PfM18AAP inh-2 inactive | CTSL1 confirm inactive
Cc1noc(C)c1NC(=O)N(C)C[C@H]1OCc2cnnn2CCCC(=O)N([C@H](C)CO)C[C@@H]1C	none (no result: PfM18AAP inh-1, EBNA-1 inh, UBC13 inh, Apaf-1 inh, ZTA DNA inh)
CC(C)CNC(=O)/C=C/C=C/c1ccc2c(c1)OCO2	none (no result: PfM18AAP inh-1, EBNA-1 inh, ZTA DNA inh)
O=C(NC1CCS(=O)(=O)C1)Oc1ccccc1 (stereo unspecified)	Apaf-1 inh 51.1
Cc1ccc(/C=C2\SC(=S)N(/N=C/c3cc([N+](=O)[O-])ccc3O)C2=O)o1	PfM18AAP inh-1 40 | PfM18AAP inh-2 inactive | CTSL1 confirm inactive
O=C(Cc1ccc2c(c1)OCCO2)c1c(O)cc(O)cc1O	PfM18AAP inh-1 39 | PfM18AAP inh-2 inactive | CTSL1 confirm inactive
FC(F)(F)c1ccnc(NCc2ccc(Cl)cc2)n1	none
S=c1[nH]nc(COc2ccccc2)n1/N=C/c1ccco1	PfM18AAP inh-1 28
CC(=O)N(c1ccc2oc(=O)sc2c1)S(=O)(=O)c1cccs1	PfM18AAP inh-1 40 | PfM18AAP inh-2 inactive | CTSL1 confirm inactive
CCNC(=O)c1cccc(S(=O)(=O)N2CCCCCC2)c1	PfM18AAP inh-1 36 | PfM18AAP inh-2 inactive | CTSL1 confirm inactive
NS(=O)(=O)c1ccc(N/C=C\C(=O)c2ccc(F)cc2)cc1	none
CC(=O)Oc1cc(O)c2c(c1)OC(c1ccc(OC(C)=O)c(OC(C)=O)c1)C(OC(C)=O)C2=O (stereo unspecified)	PfM18AAP inh-1 54 | PfM18AAP inh-2 31 | CTSL1 confirm inactive
CCCCCn1c(SCC(=O)OCC)nc2cc(C(=O)N3CCC(C(N)=O)CC3)ccc2c1=O	none
COc1ccncc1-c1ccccc1C1=CC(=O)CC(C)(C)C1=O	none (no result: PfM18AAP inh-1, EBNA-1 inh, UBC13 inh, Apaf-1 inh, ZTA DNA inh)
Cc1ccc(C(=O)NNC(=S)NC(=O)COc2ccccc2)cc1	none
CCC1Nc2ncnc(N3CCN(c4ccccc4)CC3)c2N(Cc2ccc(C)cc2)C1=O (stereo unspecified)	none (no result: PfM18AAP inh-1)
CCCC[n+]1ccn(-c2nc3ccccc3nc2[N-]S(=O)(=O)c2ccc(Br)cc2)c1	none
N#CCC(=O)NNC(=S)Nc1ccccc1C(F)(F)F	PfM18AAP inh-1 46 | PfM18AAP inh-2 inactive | CTSL1 confirm inactive
COc1ccc(C2CC(c3ccc(Br)cc3)=NN2C(=S)Nc2ccccc2)cc1 (stereo unspecified)	PfM18AAP inh-1 42 | PfM18AAP inh-2 inactive | CTSL1 confirm inactive
COc1cc(/C=C(\C#N)C(=O)c2c[nH]c3ccccc23)cc(OC)c1O	PfM18AAP inh-1 36 | PfM18AAP inh-2 inactive | CTSL1 confirm inactive
CCOc1ccc(NC(=O)CC2Nc3ccccc3NC2=O)cc1 (stereo unspecified)	none
CCOc1cc(C(=O)NC(=S)Nc2nc(C)cc(C)n2)cc(OCC)c1OCC	none
CCC(C)NC(=O)C1(N2C(=O)c3ccccc3C2=O)CCCC1 (stereo unspecified)	none (no result: PfM18AAP inh-1, EBNA-1 inh, UBC13 inh, Apaf-1 inh, ZTA DNA inh)
NS(=O)(=O)c1ccc(NC(=S)NC(=O)C2CCCCC2)cc1	none
O=C(NCc1ccccc1)c1cccc(S(=O)(=O)N2CCCCC2)c1	none

Compound activity (PubChem)
